Experimental data: ChEMBL document CHEMBL2203243, “Synthesis and biological evaluation of novel benzimidazole derivatives and their binding behavior with bovine serum albumin” (Eur J Med Chem, 2012); call rule not given here
Converted amounts (≈) assume the structure as drawn.

Legend:
[1] = system: Micrococcus luteus; test: Antimicrobial activity against Micrococcus luteus ATCC 4698 by microbroth dilution method; assay type: functional
Procedure, shortened: (§1)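 Two-fold serial broth microdilution in 96-well microtest plates, run against four Gram-positive strains, five Gram-negative strains and two fungi.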

[2] = system: Staphylococcus aureus; test: Antimicrobial activity against methicillin-resistant Staphylococcus aureus N315 by microbroth dilution method; assay type: functional
[3] = system: Bacillus subtilis; test: Antimicrobial activity against Bacillus subtilis by microbroth dilution method; assay type: functional; procedure, shortened: as §1
[4] = system: Pseudomonas aeruginosa; test: Antimicrobial activity against Pseudomonas aeruginosa by microbroth dilution method; assay type: functional; procedure, shortened: as §1
[5] = system: Candida albicans; test: Antimicrobial activity against Candida albicans by microbroth dilution method; assay type: functional; procedure, shortened: as §1
[6] = system: Bacillus; test: Antimicrobial activity against Bacillus proteus by microbroth dilution method; assay type: functional; procedure, shortened: as §1
[7] = Antimicrobial activity against Eberthella typhosa by microbroth dilution method; assay type: functional; procedure, shortened: as §1
[8] = system: Candida; test: Antimicrobial activity against Candida mycoderma by microbroth dilution method; assay type: functional; procedure, shortened: as §1
[9] = system: Staphylococcus aureus; test: Antimicrobial activity against Staphylococcus aureus ATCC 25923 by microbroth dilution method; assay type: functional; procedure, shortened: as §1
[10] = system: Shigella dysenteriae; test: Antimicrobial activity against Shigella dysenteriae by microbroth dilution method; assay type: functional
[11] = system: Escherichia coli; test: Antimicrobial activity against Escherichia coli DH52 by microbroth dilution method; assay type: functional; procedure, shortened: as §1
[12] = Lipophilicity, log P of the compound by UV-Vis spectrophotometric method based saturation shake flask assay; assay type: physicochemical; conditions: octanol/water
Procedure, shortened: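 Log P measured by the traditional saturation shake-flask partition, with compound quantified by UV-vis spectrophotometry.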

[13] = system: Candida; test: Potency index, ratio of MIC of fluconazole to MIC of compound against Candida mycoderma by microbroth dilution method; assay type: functional
[14] = system: Escherichia coli; test: Potency index, ratio of MIC of chloromycin to MIC of compound against Escherichia coli DH52 by microbroth dilution method; assay type: functional
[15] = molecular target: Albumin (Bos taurus, UniProt P02769); test: Binding affinity to BSA at pH 7.4 by UV-vis absorption spectroscopic method; assay type: ADME; conditions: cattle, isolated protein
[16] = system: Staphylococcus aureus; test: Potency index, ratio of MIC of chloromycin to MIC of compound against methicillin-resistant Staphylococcus aureus N315 by microbroth dilution method; assay type: functional
[17] = system: Pseudomonas aeruginosa; test: Potency index, ratio of MIC of chloromycin to MIC of compound against Pseudomonas aeruginosa by microbroth dilution method; assay type: functional

Chain of Albumin (P02769 whole entry): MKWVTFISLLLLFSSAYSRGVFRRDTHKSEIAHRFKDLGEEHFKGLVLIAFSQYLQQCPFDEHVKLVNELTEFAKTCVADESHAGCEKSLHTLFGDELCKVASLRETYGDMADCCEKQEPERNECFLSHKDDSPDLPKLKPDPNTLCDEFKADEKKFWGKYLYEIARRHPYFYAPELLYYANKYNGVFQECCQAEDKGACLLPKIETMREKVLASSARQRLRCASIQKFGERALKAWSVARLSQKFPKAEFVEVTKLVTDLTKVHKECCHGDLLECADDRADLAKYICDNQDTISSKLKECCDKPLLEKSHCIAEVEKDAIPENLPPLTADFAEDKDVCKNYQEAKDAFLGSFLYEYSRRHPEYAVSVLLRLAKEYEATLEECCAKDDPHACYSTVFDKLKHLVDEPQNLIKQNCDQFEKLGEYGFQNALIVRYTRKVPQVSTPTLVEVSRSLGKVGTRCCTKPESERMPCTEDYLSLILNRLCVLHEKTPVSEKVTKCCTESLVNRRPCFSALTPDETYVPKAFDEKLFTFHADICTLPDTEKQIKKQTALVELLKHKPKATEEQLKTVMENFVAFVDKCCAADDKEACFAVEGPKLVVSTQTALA

| SMILES | MIC [1] | MIC [2] | MIC [3] | MIC [4] | MIC [5] | MIC [6] | MIC [7] | MIC [8] | MIC [9] | MIC [10] | MIC [11] | logP [12] | logP ([12]; read-out: logP) | Ratio [13] | Ratio [14] | Activity [15] | Ratio [16] | Ratio [17] |
| --- | --- | --- | --- | --- | --- | --- | --- | --- | --- | --- | --- | --- | --- | --- | --- | --- | --- | --- |
| Cc1c(C(=O)NNCc2nc3ccccc3n2Cc2ccc(F)cc2)sc(C(=O)NNCc2nc3ccccc3n2Cc2ccc(F)cc2)c1C.Cl | 64 µg/mL | 32 µg/mL | 16 µg/mL | 64 µg/mL | 64 µg/mL | 128 µg/mL | 256 µg/mL | 8 µg/mL | 256 µg/mL | 8 µg/mL | 16 µg/mL | – | – | – | – | – | – | – |
| Cc1c(C(=O)NN)sc(C(=O)NN)c1C | 512 µg/mL (≈ 2240 µM) | > 512 µg/mL | > 512 µg/mL | > 512 µg/mL | 512 µg/mL (≈ 2240 µM) | > 512 µg/mL | 512 µg/mL (≈ 2240 µM) | 512 µg/mL (≈ 2240 µM) | > 512 µg/mL | 512 µg/mL (≈ 2240 µM) | 512 µg/mL (≈ 2240 µM) | -1.41 | – | – | – | – | – | – |
| Cc1c(C(=O)NNCc2nc3ccccc3[nH]2)sc(C(=O)NNCc2nc3ccccc3[nH]2)c1C | 256 µg/mL (≈ 524 µM) | > 512 µg/mL | 128 µg/mL (≈ 262 µM) | > 512 µg/mL | > 512 µg/mL | 256 µg/mL (≈ 524 µM) | 512 µg/mL (≈ 1050 µM) | 256 µg/mL (≈ 524 µM) | > 512 µg/mL | 512 µg/mL (≈ 1050 µM) | 512 µg/mL (≈ 1050 µM) | – | 1.25 | – | – | – | – | – |
| Cc1c(C(=O)NN)sc(C(=O)NNCc2nc3ccccc3[nH]2)c1C | 128 µg/mL (≈ 357 µM) | 256 µg/mL (≈ 714 µM) | 64 µg/mL (≈ 179 µM) | 256 µg/mL (≈ 714 µM) | 256 µg/mL (≈ 714 µM) | 128 µg/mL (≈ 357 µM) | 64 µg/mL (≈ 179 µM) | 128 µg/mL (≈ 357 µM) | 256 µg/mL (≈ 714 µM) | 512 µg/mL (≈ 1430 µM) | 512 µg/mL (≈ 1430 µM) | – | 0.84 | – | – | – | – | – |
| CCCn1c(CNNC(=O)c2sc(C(=O)NNCc3nc4ccccc4n3CCC)c(C)c2C)nc2ccccc21 | 256 µg/mL (≈ 447 µM) | 32 µg/mL (≈ 55.9 µM) | 256 µg/mL (≈ 447 µM) | 128 µg/mL (≈ 223 µM) | 512 µg/mL (≈ 894 µM) | 256 µg/mL (≈ 447 µM) | 256 µg/mL (≈ 447 µM) | 256 µg/mL (≈ 447 µM) | 512 µg/mL (≈ 894 µM) | 256 µg/mL (≈ 447 µM) | 256 µg/mL (≈ 447 µM) | – | 3.7 | – | – | – | – | – |
| CCCCCCn1c(CNNC(=O)c2sc(C(=O)NNCc3nc4ccccc4n3CCCCCC)c(C)c2C)nc2ccccc21 | 64 µg/mL (≈ 97.4 µM) | 4 µg/mL (≈ 6.09 µM) | 32 µg/mL (≈ 48.7 µM) | 32 µg/mL (≈ 48.7 µM) | 32 µg/mL (≈ 48.7 µM) | 64 µg/mL (≈ 97.4 µM) | 64 µg/mL (≈ 97.4 µM) | 32 µg/mL (≈ 48.7 µM) | 32 µg/mL (≈ 48.7 µM) | 64 µg/mL (≈ 97.4 µM) | 8 µg/mL (≈ 12.2 µM) | – | 6.62 | – | – | – | – | – |
| CCCCCCCCn1c(CNNC(=O)c2sc(C(=O)NNCc3nc4ccccc4n3CCCCCCCC)c(C)c2C)nc2ccccc21 | 16 µg/mL (≈ 22.4 µM) | 8 µg/mL (≈ 11.2 µM) | 32 µg/mL (≈ 44.9 µM) | 16 µg/mL (≈ 22.4 µM) | 16 µg/mL (≈ 22.4 µM) | > 512 µg/mL | 64 µg/mL (≈ 89.8 µM) | 4 µg/mL (≈ 5.61 µM) | 32 µg/mL (≈ 44.9 µM) | 16 µg/mL (≈ 22.4 µM) | 32 µg/mL (≈ 44.9 µM) | – | 8.19 | – | – | – | – | – |
| CCCCCCCCCCn1c(CNNC(=O)c2sc(C(=O)NNCc3nc4ccccc4n3CCCCCCCCCC)c(C)c2C)nc2ccccc21 | 16 µg/mL (≈ 20.8 µM) | 2 µg/mL (≈ 2.6 µM) | 4 µg/mL (≈ 5.2 µM) | 4 µg/mL (≈ 5.2 µM) | 4 µg/mL (≈ 5.2 µM) | 8 µg/mL (≈ 10.4 µM) | 4 µg/mL (≈ 5.2 µM) | 2 µg/mL (≈ 2.6 µM) | 2 µg/mL (≈ 2.6 µM) | 8 µg/mL (≈ 10.4 µM) | 4 µg/mL (≈ 5.2 µM) | ND(Insoluble) | – | 2 | 8 | Active | 8 | 8 |
| O=C(N[C@H](CO)[C@H](O)c1ccc([N+](=O)[O-])cc1)C(Cl)Cl [CHLORAMPHENICOL] | 8 µg/mL (≈ 24.8 µM) | 16 µg/mL (≈ 49.5 µM) | 32 µg/mL (≈ 99 µM) | 32 µg/mL (≈ 99 µM) | – | 32 µg/mL (≈ 99 µM) | 32 µg/mL (≈ 99 µM) | – | 16 µg/mL (≈ 49.5 µM) | 32 µg/mL (≈ 99 µM) | 32 µg/mL (≈ 99 µM) | – | – | – | – | – | – | – |
| OC(Cn1cncn1)(Cn1cncn1)c1ccc(F)cc1F [FLUCONAZOLE] | – | – | – | – | 1 µg/mL (≈ 3.27 µM) | – | – | 4 µg/mL (≈ 13.1 µM) | – | – | – | – | – | – | – | – | – | – |
| CCn1cc(C(=O)O)c(=O)c2cc(F)c(N3CCNCC3)cc21 [NORFLOXACIN] | 2 µg/mL (≈ 6.26 µM) | 8 µg/mL (≈ 25.1 µM) | 1 µg/mL (≈ 3.13 µM) | 16 µg/mL (≈ 50.1 µM) | – | 8 µg/mL (≈ 25.1 µM) | 4 µg/mL (≈ 12.5 µM) | – | 0.5 µg/mL (≈ 1.57 µM) | 4 µg/mL (≈ 12.5 µM) | 16 µg/mL (≈ 50.1 µM) | – | – | – | – | – | – | – |
